A short description of series [1]: Inhibition of gamma-secretase.
A further series deals with Liver microsomes. As to the kind of experiment: Metabolic stability in human liver microsomes. It counts as ADME, Microsome. Background: Microsomes from liver hold many membrane-bound enzymes, among them those of drug oxidation.
Series [2] in a line: Plasma concentration in Tg2576 mouse at 200 umol/kg, po measured at 180 mins. It counts as ADME, organism-based. Put shortly:
(§1)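 Transgenic mice received a single 200 µmol/kg dose. […] Test-compound concentrations in brain and plasma (nM) were measured at the same time point.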

The subject of series [3] is Mus musculus. The experiment in a line: Antialzheimer activity in Tg2576 mouse assessed as reduction in brain amyloid-beta40 level at 200 umol/kg, po measured at 180 mins. In kind it is functional. Conditions: 3 h; call rule not given here. Put shortly: as §1
Series [4] can be described thus: Drug uptake in Tg2576 mouse brain at 200 umol/kg, po measured at 180 mins. It counts as ADME, organism-based. Conditions: read-out: Drug uptake. Put shortly: as §1
A further series deals with Liver. The experiment in a line: Metabolic stability in mouse liver microsomes. In kind it is ADME, Microsome.
For series [5], the system named is Mus musculus. As to the kind of experiment: Antialzheimer activity in Tg2576 mouse assessed as reduction in plasma amyloid-beta40 level at 200 umol/kg, po measured at 180 mins. In kind it is functional. Conditions: 3 h. Put shortly:
as §1

A short description of series [6]: Inhibition of gamma-secretase-mediated amyloid beta42 production by GS H4-8 SW1-42 assay.
The target in a further series is Gamma-secretase. The experiment in a line: Inhibition of human gamma-secretase expressed in IMR32 cell membranes using MBPC-125 Swedish as substrate assessed as inhibition of amyloid beta40 production after 2 hrs by ELISA. Conditions: imr-32.

For orientation: IC50 means the concentration that inhibits the measured activity by half. In series [1], `NC(=O)[C@@H](CCC(F)(F)F)N(Cc1ccc(-c2ncon2)cc1F)S(=O)(=O)c1ccc(Cl)cc1` displayed an IC50 of 0.3 nM.
A word on the inhibition in vivo: it is the share of the control response that was lost under treatment. On to `N#Cc1ccc(CN([C@H](CC2CC2)C(N)=O)S(=O)(=O)c2ccc(Cl)cc2)cc1`, for which the Stability with Liver microsomes was 0.16 nmol/min/mg; in the series with Liver it was 0.17 nmol/min/mg. Moreover, the concentration at 3 h in series [2] turned out to be 8600 nM; in [4], 2800 nM. Also, the figures for the inhibition in vivo at 200 µmol/kg in the series on Mus musculus [3] and in the series with Mus musculus [5] were 75% and 81%, respectively. For the same molecule, the IC50 in series [6] (read-out: IC50) stood at 0.94 nM.
Regarding `COc1ccc(CN([C@H](CC(C)C)C(N)=O)S(=O)(=O)c2ccc(Cl)cc2)cc1`, the IC50 on Gamma-secretase turned out to be 0.19 nM.
Take `COc1ccc(CN([C@@H](CC(C)C)C(N)=O)S(=O)(=O)c2ccc(Cl)cc2)cc1`: the IC50 in [6] (read-out: IC50) was found to be 315 nM.
On the same count and under the same terms, the result for `COc1ccc(CN([C@H](CC(C)C)C(=O)N(C)C)S(=O)(=O)c2ccc(Cl)cc2)cc1` reads 1100 nM; that for `CNC(=O)[C@@H](CC(C)C)N(Cc1ccc(OC)cc1)S(=O)(=O)c1ccc(Cl)cc1`, 380 nM.
Same read-out and setting: the result for `COc1ccc(CN([C@H](CC(C)C)C(=O)NO)S(=O)(=O)c2ccc(Cl)cc2)cc1F` reads 19 nM; that for `COc1ccc(CN([C@H](CC(C)C)C(=O)N(C)OC)S(=O)(=O)c2ccc(Cl)cc2)cc1`, 160 nM; that for `COc1ccc(CN([C@H](CC(C)C)C(=O)NN)S(=O)(=O)c2ccc(Cl)cc2)cc1`, 53 nM.
Still for that read-out and setting: in the case of `CC(C)C[C@H](C(=O)NN)N(Cc1ccc(C(F)(F)F)cc1)S(=O)(=O)c1ccc(Cl)cc1` it was 110 nM; in that of `COc1ccc(CN([C@H](CC(C)C)c2nc(C)no2)S(=O)(=O)c2ccc(Cl)cc2)cc1`, 2200 nM; in that of `COc1ccc(CN([C@H](CC(C)C)c2nc(C)ns2)S(=O)(=O)c2ccc(Cl)cc2)cc1`, 1200 nM.
As for `COc1ccc(CN([C@H](CC(C)C)C(=O)O)S(=O)(=O)c2ccc(Cl)cc2)cc1F`, the IC50 in [6] (read-out: IC50) turned out to be 220 nM.
With `COc1ccc(CN(C(=O)c2ccc(Cl)cc2)[C@H](CC(C)C)C(N)=O)cc1F`, the IC50 entry in series [6] was “Not Active”.
For the molecule `COc1ccc(CN(C(=O)Nc2ccccc2)[C@H](CC(C)C)C(N)=O)cc1F`, the IC50 in [6] (read-out: IC50) amounted to 1100 nM.
Take `COc1ccc(CN([C@H](CC(C)C)C(N)=O)S(=O)(=O)c2ccccc2)cc1F`: the IC50 in series [6] (read-out: IC50) came to 1.7 nM.
Turning to `COc1ccc(CN([C@H](CC(C)C)C(N)=O)S(=O)(=O)c2ccc(Cl)cc2)cc1F`, the IC50 in [6] (read-out: IC50) was 0.15 nM.
Still for that read-out and setting: in the case of `COc1ccc(CN([C@H](CC(C)C)C(N)=O)S(=O)(=O)c2cccc(Cl)c2)cc1F` it was 7 nM; in that of `COc1ccc(CN([C@H](CC(C)C)C(N)=O)S(=O)(=O)c2ccc(F)cc2)cc1F`, 0.26 nM.
The same measure, in the same setting: in the case of `CC(C)C[C@H](C(N)=O)N(Cc1ccc(C#N)cc1)S(=O)(=O)c1ccc(F)cc1` it was 2.7 nM; in that of `COc1ccc(CN([C@H](CC(C)C)C(N)=O)S(=O)(=O)c2ccc(C)cc2)cc1F`, 0.45 nM.
For `Cc1ccc(S(=O)(=O)N(Cc2ccc(C#N)cc2)[C@H](CC(C)C)C(N)=O)cc1`, in series [6] (read-out: IC50), the IC50 stood at 2.8 nM.
Consider `COc1ccc(CN([C@H](CC(C)C)C(N)=O)S(=O)(=O)c2cccc(C)c2)cc1F`, for which the IC50 in [6] (read-out: IC50) amounted to 9.2 nM.
The same measure, in the same setting: in the case of `COc1ccc(CN([C@H](CC(C)C)C(N)=O)S(=O)(=O)c2ccc(C(F)(F)F)cc2)cc1F` it was 0.27 nM; in that of `CCN([C@H](CC(C)C)C(N)=O)S(=O)(=O)c1ccc(Cl)cc1`, 2.3 nM; in that of `CC(C)C[C@H](C(N)=O)N(CC1CCN(Cc2ccccc2)CC1)S(=O)(=O)c1ccc(Cl)cc1`, 17 nM.
For `CC(C)C[C@H](C(N)=O)N(CCSC(C)(C)C)S(=O)(=O)c1ccc(Cl)cc1`, the IC50 in series [6] (read-out: IC50) worked out at 4.2 nM.
As to `CC(C)C[C@H](C(N)=O)N(CCCCN1CCOCC1)S(=O)(=O)c1ccc(Cl)cc1`, the IC50 in series [6] (read-out: IC50) was found to be 9.9 nM.
On to `CC(C)C[C@H](C(N)=O)N(CCCCCCN1CCOCC1)S(=O)(=O)c1ccc(Cl)cc1`, for which the IC50 in [6] (read-out: IC50) was found to be 3.5 nM.
Still for that read-out and setting: the result for `CC(C)C[C@H](C(N)=O)N(CCCCCCn1ccnc1)S(=O)(=O)c1ccc(Cl)cc1` reads 4.9 nM; that for `CC(C)C[C@H](C(N)=O)N(CCCc1ccccc1)S(=O)(=O)c1ccc(Cl)cc1`, 0.41 nM.
As to `CC(C)C[C@H](C(N)=O)N(CC1CCCCC1)S(=O)(=O)c1ccc(Cl)cc1`, the IC50 in [6] (read-out: IC50) was determined as 0.79 nM.
For the molecule `CC(C)C[C@H](C(N)=O)N(Cc1ccccc1)S(=O)(=O)c1ccc(Cl)cc1`, in series [6] (read-out: IC50), the half-inhibitory concentration (IC50) came out at 0.35 nM.
The same measure, in the same setting: the result for `COc1ccccc1CN([C@H](CC(C)C)C(N)=O)S(=O)(=O)c1ccc(Cl)cc1` reads 23 nM; that for `COc1cccc(CN([C@H](CC(C)C)C(N)=O)S(=O)(=O)c2ccc(Cl)cc2)c1`, 0.59 nM; that for `CC(C)C[C@H](C(N)=O)N(Cc1ccc(C(F)(F)F)cc1)S(=O)(=O)c1ccc(Cl)cc1`, 0.39 nM.
For `CC(C)C[C@H](C(N)=O)N(Cc1ccc(CCl)cc1)S(=O)(=O)c1ccc(Cl)cc1`, in series [6] (read-out: IC50), the IC50 was 0.35 nM.
Regarding `CC(C)C[C@H](C(N)=O)N(Cc1ccc(OC(F)(F)F)cc1)S(=O)(=O)c1ccc(Cl)cc1`, in [6] (read-out: IC50), the IC50 turned out to be 0.69 nM.
The same measure, in the same setting: the result for `CC(C)C[C@H](C(N)=O)N(Cc1ccc(C#N)cc1)S(=O)(=O)c1ccc(Cl)cc1` reads 0.67 nM; that for `CC(C)C[C@H](C(N)=O)N(Cc1ccc(F)cc1)S(=O)(=O)c1ccc(Cl)cc1`, 0.43 nM; that for `CC(C)C[C@H](C(N)=O)N(Cc1ccc(C(C)C)cc1)S(=O)(=O)c1ccc(Cl)cc1`, 0.58 nM.
Take `CC(C)C[C@H](C(N)=O)N(Cc1ccc(C(C)(C)C)cc1)S(=O)(=O)c1ccc(Cl)cc1`: the IC50 in series [6] (read-out: IC50) came out at 0.39 nM.
For the molecule `CC(C)C[C@H](C(N)=O)N(Cc1ccc(N(C)C)cc1)S(=O)(=O)c1ccc(Cl)cc1`, in series [6] (read-out: IC50), the IC50 came out at 0.27 nM.
On to `CC(C)C[C@H](C(N)=O)N(Cc1ccc(CN(C)C)cc1)S(=O)(=O)c1ccc(Cl)cc1`, for which, in [6] (read-out: IC50), the IC50 was found to be 7.7 nM.
Consider `CC(C)C[C@H](C(N)=O)N(Cc1ccc(F)c(F)c1)S(=O)(=O)c1ccc(Cl)cc1`, for which, in series [6] (read-out: IC50), the IC50 was 0.44 nM.
As to `CC(C)C[C@H](C(N)=O)N(Cc1cc(F)cc(F)c1)S(=O)(=O)c1ccc(Cl)cc1`, the IC50 in series [6] (read-out: IC50) was 0.62 nM.
Consider `COc1ccc(CN(CC(N)=O)S(=O)(=O)c2ccc(Cl)cc2)cc1F`, for which, in series [6] (read-out: IC50), the IC50 is 2000 nM.
Still for that read-out and setting: the result for `COc1ccc(CN([C@H](C)C(N)=O)S(=O)(=O)c2ccc(Cl)cc2)cc1F` reads 5.3 nM.
For `CC[C@H](C(N)=O)N(Cc1ccc(C#N)cc1)S(=O)(=O)c1ccc(Cl)cc1`, the IC50 in series [6] (read-out: IC50) is 4.4 nM.
Consider `CCC[C@H](C(N)=O)N(Cc1ccc(C#N)cc1)S(=O)(=O)c1ccc(Cl)cc1`, for which the IC50 in series [6] (read-out: IC50) is 2.6 nM.
Turning to `CCC[C@H](C(N)=O)N(Cc1ccc(OC)c(F)c1)S(=O)(=O)c1ccc(Cl)cc1`, the Stability in the series with Liver microsomes and in the series with Liver was 0.3 nmol/min/mg each time. Besides, the concentration at 3 h in series [2] was found to be 840 nM; in series [4], 380 nM. In addition, the inhibition in vivo at 200 µmol/kg with Mus musculus [3] came to 72%; in the series on Mus musculus [5], 41%. The IC50 in [6] (read-out: IC50) turned out to be 0.52 nM.
`CCCC[C@H](C(N)=O)N(Cc1ccc(C#N)cc1)S(=O)(=O)c1ccc(Cl)cc1`: the IC50 in [6] (read-out: IC50) worked out at 1 nM.
Same read-out and setting: the result for `COc1ccc(CN([C@@H](C(N)=O)C(C)C)S(=O)(=O)c2ccc(Cl)cc2)cc1F` reads 1.4 nM.
With `NC(=O)[C@@H](CC1CC1)N(Cc1ccc(C(F)(F)F)cc1)S(=O)(=O)c1ccc(Cl)cc1`, the Stability with Liver microsomes stood at 0.23 nmol/min/mg; in the series on Liver it was 0.27 nmol/min/mg. Besides, the figures for the concentration at 3 h in series [2] and in series [4] were 3600 nM and 6300 nM, respectively. The results for the inhibition in vivo at 200 µmol/kg in the series on Mus musculus [3] and in the series on Mus musculus [5] were 78% and 65%, respectively. Besides, the IC50 in series [6] (read-out: IC50) is 0.68 nM.
For `C=CC[C@H](C(N)=O)N(Cc1ccc(OC)c(F)c1)S(=O)(=O)c1ccc(Cl)cc1`, the IC50 in [6] (read-out: IC50) was 0.35 nM.
As to `COc1ccc(CN([C@H](Cc2ccccc2)C(N)=O)S(=O)(=O)c2ccc(Cl)cc2)cc1`, the IC50 in series [6] (read-out: IC50) came out at 390 nM.
Take `CSCC[C@H](C(N)=O)N(Cc1ccc(C#N)cc1)S(=O)(=O)c1ccc(Cl)cc1`: the IC50 in [6] (read-out: IC50) turned out to be 19 nM.
On the same count and under the same terms, the result for `C[S+]([O-])CC[C@H](C(N)=O)N(Cc1ccc(C#N)cc1)S(=O)(=O)c1ccc(Cl)cc1` (stereo not given in full) reads 1800 nM; that for `CS(=O)(=O)CC[C@H](C(N)=O)N(Cc1ccc(C#N)cc1)S(=O)(=O)c1ccc(Cl)cc1`, 4300 nM; that for `COC[C@H](C(N)=O)N(Cc1ccc(C#N)cc1)S(=O)(=O)c1ccc(Cl)cc1`, 48 nM.
For `CC(C)(C)C(=O)C[C@H](C(N)=O)N(Cc1ccc(C#N)cc1)S(=O)(=O)c1ccc(Cl)cc1`, the IC50 in series [6] (read-out: IC50) was 54 nM.
Regarding `COc1ccc(CN([C@@H]2CCCCNC2=O)S(=O)(=O)c2ccc(Cl)cc2)cc1`, the Stability was found to be 0.23 nmol/min/mg in the series with Liver microsomes and 0.22 nmol/min/mg in the series with Liver. The concentration at 3 h in series [2] amounted to 280 nM; in [4], 2200 nM. The inhibition in vivo at 200 µmol/kg in the series on Mus musculus [3] turned out to be 49%; in the series on Mus musculus [5], 47%.

Source of the values: ChEMBL document CHEMBL2163294, “2-(N-Benzyl-N-phenylsulfonamido)alkyl amide derivatives as γ-secretase inhibitors” (Bioorg Med Chem Lett, 2012).
